Reference: paper PMC8266240 (Journal of Enzyme Inhibition and Medicinal Chemistry, 2021)
Peptide text beside a SMILES is read from it. * marks the point of attachment. Cbz = O=C(OCc1ccccc1)*; CH2F = FC*

Each compound was assayed on HeLa cells (assay: Effect of inhibitors/activators on 12A-induced vacuolization in HeLa cells). Conditions: pre- or co-treated with 12A, 8 h.
Assay type: cell-based, human
Procedure, shortened: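 HeLa cells, alone or with the vacuolization-inducing test compound, were exposed to modulators for 8 h: pan-caspase inhibitor Z-VAD-FMK, autophagy inhibitors 3-MA and LY294002, autophagy activator rapamycin, bafilomycin A1, cycloheximide, ERK1/2 inhibitor PD98059 and JNK inhibitor SP600125. Some inhibitors were given as a 2 h pre-treatment before the test compound. Vacuoles were assessed by microscopy imaging.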

Structure (SMILES)	effect on 12A-induced vacuolization
CO/C1=C\C(C)=C\[C@@H](C)[C@@H](O)[C@@H](C)C/C(C)=C/C=C/[C@H](OC)[C@@H]([C@@H](C)[C@@H](O)[C@H](C)[C@@]2(O)C[C@@H](O)[C@H](C)[C@@H](C(C)C)O2)OC1=O [Baf-A1, Bafilomycin A1]	dramatically blocked the formation of vacuoles
COc1cccc(-c2cc(=O)c3ccccc3o2)c1N [PD98059]	significantly decreased
COC(=O)C[C@H](NC(=O)[C@H](C)NC(=O)[C@@H](NC(=O)OCc1ccccc1)C(C)C)C(=O)CF [Z-VAD-FMK] (Cbz-Val-Ala-Asp(OMe)-CH2F)	not inhibited
Oc1c2ccccc2c2c3c(cccc13)N=N2 [SP600125]	significantly decreased
CO[C@H]1C[C@@H]2CC[C@@H](C)[C@@](O)(O2)C(=O)C(=O)N2CCCC[C@H]2C(=O)O[C@H]([C@H](C)C[C@@H]2CC[C@@H](O)[C@H](OC)C2)CC(=O)[C@H](C)/C=C(\C)[C@@H](O)[C@@H](OC)C(=O)[C@H](C)C[C@H](C)/C=C/C=C/C=C/1C [rapamycin]	failed to promote
Cn1cnc(N)c2ncnc1-2 [3-methyladenine]	did not decrease
C[C@@H]1C[C@@H]([C@H](O)CC2CC(=O)NC(=O)C2)C(=O)[C@@H](C)C1 [CHX, Cycloheximide]	dramatically blocked the formation of vacuoles
O=c1cc(N2CCOCC2)oc2c(-c3ccccc3)cccc12 [LY294002]	did not decrease
